One block for each compound: values may come before it.
Experiments:
[1] = (§1) Partition coefficient (logP); assay type: physicochemical; conditions: octanol/water
In short: (§2)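 Apparent octanol–water partition coefficient D, measured in unbuffered water (pH 7.2–7.6) using an HPLC refractive-index assay. True P is calculated as […], and P7.4 as P/[1 + 10^(7.4 − pKa)], using pKa values from potentiometric titration.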

[2] = as §1; assay type: physicochemical; conditions: octanol/water; in short: as §2; remark: listed apart in the source
[3] = as §1; assay type: physicochemical; conditions: octanol/water; in short: as §2; remark: listed apart in the source
[4] = Pharmacokinetic parameter :log P7.4 log P value at pH 7.4; assay type: physicochemical; conditions: buffer, read-out: Log D7.4; in short: as §2
[5] = Pharmacokinetic parameter :The dissociation constant values at 25 degrees C, obtained by potentiometric titration.; assay type: ADME
[6] = pH 7.4 value at 7.35 pH; assay type: ADME; in short: as §2
[7] = Inhibition concentration by inhibition of carbonic anhydrase from blood in Rat. 95% confidence limits are given in parentheses.
[8] = Inhibition concentration by inhibition of carbonic anhydrase from brain in Rat. 95% confidence limits are given in parentheses.
[9] = Inhibition concentration by inhibition of carbonic anhydrase from myelin in Rat. 95% confidence limits are given in parentheses.
[10] = Inhibition concentration by inhibition of carbonic anhydrase from synaptosomes in Rat. 95% confidence limits are given in parentheses.; assay type: subcellular, Brain
[11] = Inhibition concentration of the compounds were determined by inhibition of carbonic anhydrase from kidney in Rat. 95% confidence limits are given in parentheses.
[12] = species: Mus musculus; experiment: Compound was tested for the effective dose (ED50) for each time point in Mice. 95% confidence limits are given in parentheses 1 Hour; assay type: functional
[13] = species: Mus musculus; experiment: Compound was tested for the effective dose (ED50) for each time point in Mice. 95% confidence limits are given in parentheses 16 Hour; assay type: functional
In short: (§3)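 Mouse MES time-course study. Compounds are given orally, and hind-limb tonic-extensor block after corneal-electrode shock is scored at each time point. For each time point, the ED50 (mg/kg) is reported with 95% confidence limits.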

[14] = species: Mus musculus; experiment: Compound was tested for the effective dose (ED50) for each time point in Mice. 95% confidence limits are given in parentheses 2 Hour; assay type: functional
[15] = species: Mus musculus; experiment: Compound was tested for the effective dose (ED50) for each time point in Mice. 95% confidence limits are given in parentheses 24 Hour; assay type: functional; in short: as §3
[16] = species: Rattus norvegicus; experiment: Compound was tested for the effective dose (ED50) for each time point in Rats. 95% confidence limits are given in parentheses 48 Hour; assay type: functional
In short: (§4)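 Rat MES time-course study. Compounds are given orally, and block of the hind-limb tonic-extensor seizure induced by corneal electroshock is assessed at each time point. For each time point, the ED50 (mg/kg) is reported with 95% confidence limits.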

[17] = species: Rattus norvegicus; experiment: Compound was tested for the effective dose (ED50) for each time point in Rats. 95% confidence limits are given in parentheses 8 Hour; assay type: functional; in short: as §4
[18] = species: Rattus norvegicus; experiment: Compound was tested for the effective dose (ED50) for each time point in Rats. 95% confidence limits are given in parentheses 1 Hour; assay type: functional; in short: as §4
[19] = species: Rattus norvegicus; experiment: Compound was tested for the effective dose (ED50) for each time point in Rats. 95% confidence limits are given in parentheses 12 Hour; assay type: functional; in short: as §4
[20] = species: Rattus norvegicus; experiment: Compound was tested for the effective dose (ED50) for each time point in Rats. 95% confidence limits are given in parentheses 2 Hour; assay type: functional; in short: as §4
[21] = species: Rattus norvegicus; experiment: Compound was tested for the effective dose (ED50) for each time point in Rats. 95% confidence limits are given in parentheses 24 Hour; assay type: functional; in short: as §4
[22] = species: Rattus norvegicus; experiment: Compound was tested for the effective dose (ED50) for each time point in Rats. 95% confidence limits are given in parentheses 4 Hour; assay type: functional; in short: as §4
[23] = test system: Mus musculus; experiment: Activity against maximal electroshock seizures in mice, 4 hr following oral administration of 35 mg/kg of compound; assay type: functional
In short: (§5)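 Mouse maximal electroshock seizure test. An electric shock is applied through corneal electrodes, and block of the hind-limb tonic-extensor seizure is scored. Compounds are given orally, usually to 10 mice per group, and tested 4 h after dosing. The result is reported as percent of dosed animals protected at the stated dose.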

[24] = species: Rattus norvegicus; experiment: Compound was tested for the effective dose (ED50) for each time point in Rats. 95% confidence limits are given in parentheses 16 Hour; assay type: functional; in short: as §4
[25] = species: Mus musculus; experiment: Compound was tested for the effective dose (ED50) for each time point in Mice. 95% confidence limits are given in parentheses 12 hr; assay type: functional; in short: as §3
[26] = pH 7.4 value at pH 7.25; assay type: ADME; in short: as §2
[27] = species: Mus musculus; experiment: Compound was tested for the effective dose (ED50) for each time point in Mice. 95% confidence limits are given in parentheses 4 Hour; assay type: functional
[28] = test system: Mus musculus; experiment: Effective dose against maximal electroshock seizures in mice, at 4 hr following oral administration of 10 mg/kg of compound; assay type: functional
[29] = Inhibition concentration by inhibition of carbonic anhydrase from kidney in Rat. 95% confidence limits are given in parentheses.
[30] = test system: Mus musculus; experiment: Compound activity was measured at 4 hr following administration of the oral dosage (perorally) 300 mg/kg in mice, and is reported as percent block at the given dose.; assay type: functional; in short: as §5
[31] = pH 7.4 value at 7.61 pH; assay type: ADME; in short: as §2
[32] = test system: Mus musculus; experiment: Activity against maximal electroshock seizures in mice, 4 hr following oral administration of 300 mg/kg of compound; assay type: functional; in short: as §5
[33] = test system: Mus musculus; experiment: Activity against maximal electroshock seizures in mice, 4 hr following oral administration of 75 mg/kg; assay type: functional; in short: as §5
[34] = test system: Mus musculus; experiment: Compound activity was measured at 4 hr following administration of the oral dosage (perorally) 5 mg/kg in mice, and is reported as percent block at the given dose.; assay type: functional; in short: as §5
[35] = Inhibition concentration by inhibition of carbonic anhydrase from blood in Rat
[36] = Inhibition concentration by inhibition of carbonic anhydrase from brain in Rat
[37] = Inhibition concentration by inhibition of carbonic anhydrase from kidney in Rat
[38] = Inhibition concentration by inhibition of carbonic anhydrase from myelin in Rat
[39] = Inhibition concentration by inhibition of carbonic anhydrase from synaptosomes in Rat
[40] = test system: Mus musculus; experiment: Activity against maximal electroshock seizures in mice, 4 hr following oral administration of 37.5 mg/kg of compound; assay type: functional; in short: as §5
[41] = test system: Mus musculus; experiment: Activity against maximal electroshock seizures in mice, 4 hr following oral administration of 18.75 mg/kg of compound; assay type: functional; in short: as §5
[42] = test system: Mus musculus; experiment: Activity against maximal electroshock seizures in mice, 4 hr following oral administration of 80 mg/kg of compound; assay type: functional; in short: as §5
[43] = test system: Mus musculus; experiment: Activity against maximal electroshock seizures in mice, 4 hr following oral administration of 40 mg/kg of compound; assay type: functional; in short: as §5
[44] = test system: Mus musculus; experiment: Activity against maximal electroshock seizures in mice, 4 hr following oral administration of 30 mg/kg of compound; assay type: functional; in short: as §5
[45] = test system: Mus musculus; experiment: Activity against maximal electroshock seizures in mice, 4 hr following oral administration of 15 mg/kg of compound; assay type: functional; in short: as §5

logP [1]: 2.44 | logP [2]: -1.01 | logP [3]: 0.42 | logD [4]: 0.38 | pKa [5]: 8.51 | P7.4 [6]: 2.42 | IC50 [7]: 0.084 µM | IC50 [8]: 0.021 µM | IC50 [9]: 0.052 µM | IC50 [10]: 0.021 µM | IC50 [11]: 0.13 µM
SMILES: CC1(C)O[C@H]2[C@@H]3OS(=O)(=O)O[C@@H]3CO[C@@]2(COS(N)(=O)=O)O1
ED50 ([12]; Mus musculus, 1 h, read-out: ED50): 8.6 mg/kg | ED50 [13]: 50 mg/kg | ED50 ([14]; Mus musculus, 2 h, read-out: ED50): 6.6 mg/kg | ED50 [15]: 72 mg/kg | ED50 [16]: 18 mg/kg | ED50 [17]: 1 mg/kg | ED50 [18]: 3.8 mg/kg | ED50 [19]: 1.3 mg/kg | ED50 [20]: 5.1 mg/kg | ED50 [21]: 2.6 mg/kg | ED50 [22]: 1.7 mg/kg | Block [23]: 100% | ED50 [24]: 2.5 mg/kg | ED50 [25]: 23 mg/kg

SMILES: CC1(C)O[C@@H]2[C@@H](CO[C@@]3(COS(N)(=O)=O)OC(C)(C)O[C@@H]23)O1 [TOPIRAMATE]
logP [1]: 3.26 | logP [2]: 0.5 | logP [3]: 0.53 | logD [4]: 0.51 | pKa [5]: 8.66 | P7.4 [26]: 3.31 | IC50 [7]: 8.89 µM | IC50 [8]: 4.55 µM | IC50 [9]: 1.36 µM | IC50 [10]: 4.84 µM | ED50 [12]: 43.8 mg/kg | ED50 [14]: 47.6 mg/kg | ED50 [15]: > 1000 mg/kg | ED50 [27]: 53.5 mg/kg | ED50 [28]: 53 mg/kg | ED50 [16]: > 1000 mg/kg | ED50 [17]: 15 mg/kg | ED50 [18]: 15 mg/kg | ED50 [19]: 34 mg/kg | ED50 [20]: 16 mg/kg | ED50 [21]: 153 mg/kg | ED50 [22]: 6.7 mg/kg | ED50 [24]: 103 mg/kg | IC50 [29]: 8.35 µM | ED50 [25]: 246 mg/kg

SMILES: CC(C)(C)OC(=O)N=S1O[C@@H]2[C@@H](CO[C@@]3(COS(N)(=O)=O)OC(C)(C)O[C@@H]23)O1 (stereo not given in full)
Block [30]: 40%

logP [2]: 1.55 | logP [3]: 1.52 | logD [4]: 1.5 | pKa [5]: 8.62 | P7.4 [31]: 31.5
SMILES: CCC1(CC)O[C@@H]2[C@@H](CO[C@@]3(COS(N)(=O)=O)OC(C)(C)O[C@@H]23)O1
Block [32]: 80% | Block [33]: 0%

SMILES: CC1(C)O[C@@H]2[C@@H](CC[C@@]3(COS(N)(=O)=O)OC(C)(C)O[C@@H]23)O1
ED50 [28]: 16.6 mg/kg | Block [34]: 30% | Block [23]: 80%

IC50 [35]: 0.037 µM | IC50 [36]: 0.012 µM | IC50 [37]: 0.65 µM | IC50 [38]: 0.024 µM | IC50 [39]: 0.007 µM
SMILES: CC(=O)Nc1nnc(S(N)(=O)=O)s1 [ACETAZOLAMIDE]

SMILES: CC1(C)O[C@H]2[C@H](O)[C@@H](Cl)CO[C@@]2(COS(N)(=O)=O)O1
ED50 [28]: 24 mg/kg | Block [40]: 90% | Block [41]: 50%

SMILES: CC1(C)O[C@H]2[C@H](CO[C@]3(COS(N)(=O)=O)OC(C)(C)O[C@H]23)O1
ED50 [28]: 82 mg/kg | Block [42]: 50% | Block [43]: 20%

SMILES: CC1(C)O[C@@H]2[C@H]3OS(=O)(=O)O[C@H]3CO[C@]2(COS(N)(=O)=O)O1
ED50 [28]: 22 mg/kg | Block [44]: 80% | Block [45]: 30%
